Columns and labels:
[1] = Cytotoxicity against human A549 cells assessed as changes in cell morphology after 3 days by microscopic method; format: cell-based
Procedure, shortened: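 Mock-infected A549 cells were incubated with compounds for 3 days. MCC is the concentration causing minimal change in cell morphology by microscopy.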

Influenza A virus [2] = assay: Antiviral activity against Influenza A virus A/Virginia/ATCC3/2009(H1N1pdm) infected in MDCK cells assessed as reduction in virus-induced cytopathic effect after 3 days by microscopic method; format: functional, organism-based, Influenza A virus (A/Virginia/03/2009(H1N1)); conditions: 72 h
Procedure, shortened: (§1)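 Semi-confluent MDCK cells were infected at an MOI of 0.0004 PFU/cell in Ultra-MDCK infection medium with 2 μg/mL TPCK-trypsin, together with compounds. After 3 days at 35 °C, CPE was scored by microscopy and confirmed by MTS formazan viability. EC50 is the concentration giving 50% inhibition of virus-induced CPE. Values are means of two to five independent tests.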

Human coronavirus 229E [3] = assay: Antiviral activity against Human coronavirus 229E infected in HEL299 cells assessed as reduction in virus induced cytopathic effect after 5 days by microscopic method; format: functional, organism-based; conditions: HEL 299, 120 h
Procedure, shortened: (§2)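 Confluent HEL 299 cells in medium with 2% FCS were exposed to HCoV-229E (100 CCID50/well) together with compounds and held for 5 days at 35 °C. EC50 (CPE reduction) and MCC (minimal morphology change) were determined by microscopy. SI is MCC/EC50.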

[4] = Cytotoxicity against HEL299 cells assessed as changes in cell morphology after 5 days by microscopic method; format: cell-based, HEL 299; conditions: human; procedure, shortened: as §2
H3N2 subtype [5] = assay: Antiviral activity against Influenza A virus A/HK/7/87(H3N2) infected in MDCK cells after 3 days by MTS assay; format: functional, organism-based; conditions: A/Hong Kong/7/1987(H3N2), 72 h; procedure, shortened: as §1
[6] = Cytotoxicity against MDCK cells assessed as alteration in cell morphology after 3 days by microscopic method; format: cell-based, Canis lupus familiaris; conditions: dog
Procedure, shortened: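 Mock-infected MDCK cells were treated with compounds in parallel with the antiviral assay, 3 days at 35 °C. MCC is the concentration causing minimal change in cell morphology by microscopy. CC50 is the 50% cytotoxic concentration by MTS formazan viability assay.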

Influenza A virus [7] = assay: Antiviral activity against Influenza A virus A/Virginia/ATCC3/2009(H1N1pdm) infected in MDCK cells after 3 days by MTS assay; format: functional, organism-based, Influenza A virus (A/Virginia/03/2009(H1N1)); conditions: 72 h; procedure, shortened: as §1
Influenza A virus [8] = assay: Antiviral activity against Influenza A virus A/PR/8/34(H1N1) infected in MDCK cells after 3 days by MTS assay; format: functional, organism-based, A/Puerto Rico/8/1934(H1N1); conditions: Influenza A virus, A/Puerto Rico/8/1934(H1N1), MDCK, 72 h; procedure, shortened: as §1
Influenza A virus [9] = assay: Antiviral activity against Influenza A virus A/PR/8/34(H1N1) infected in MDCK cells assessed as reduction in virus-induced cytopathic effect after 3 days by microscopic method; format: functional, organism-based, A/Puerto Rico/8/1934(H1N1); conditions: Influenza A virus, A/Puerto Rico/8/1934(H1N1), MDCK, 72 h; procedure, shortened: as §1
MDCK = assay: Cytotoxicity against MDCK cells assessed as reduction in cell viability after 3 days by MTS assay; format: cell-based, Canis lupus familiaris; conditions: dog, mdck, 72 h
Influenza B virus [10] = assay: Antiviral activity against Influenza B virus B/Ned/537/05 infected in MDCK cells after 3 days by MTS assay; format: functional, organism-based; conditions: B/Ned/537/05, MDCK, 72 h
Procedure, shortened: (§3)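 Semi-confluent MDCK cells were infected at an MOI of 0.0004 PFU/cell in Ultra-MDCK infection medium with 2 μg/mL TPCK-trypsin, together with compounds. After 3 days at 35 °C, CPE was scored by microscopy and confirmed by MTS formazan viability. Values are means of two to five independent tests.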

Human coronavirus 229E [11] = assay: Antiviral activity against Human coronavirus 229E infected in human A549 cells assessed as reduction in virus RNA level after 3 days by qRT-PCR method; format: functional; conditions: A549, 72 h
Procedure, shortened: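 Confluent A549 cells were infected with HCoV-229E in 2% FCS medium with compounds present. The inoculum was removed at 1 h and compounds were kept on at 35 °C. Supernatants were harvested at day 3, lysed at 75 °C for 10 min, and viral genome copies counted by one-step qRT-PCR.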

H3N2 subtype [12] = assay: Antiviral activity against Influenza A virus A/HK/7/87(H3N2) infected in MDCK cells assessed as reduction in virus-induced cytopathic effect after 3 days by microscopic method; format: functional, organism-based; conditions: A/Hong Kong/7/1987(H3N2), 72 h; procedure, shortened: as §1
Influenza B virus [13] = assay: Antiviral activity against Influenza B virus B/Ned/537/05 infected in MDCK cells assessed as reduction in virus-induced cytopathic effect after 3 days by microscopic method; format: functional, organism-based; conditions: B/Ned/537/05, MDCK, 72 h; procedure, shortened: as §3

Row | Compound | MCC at 72 h [1] [µM] | EC50 (Influenza A virus [2]) [µM] | EC50 (Human coronavirus 229E [3]) [µM] | MCC at 120 h [4] [µM] | EC50 (H3N2 subtype [5]) [µM] | MCC at 72 h [6] [µM] | EC50 (Influenza A virus [7]) [µM] | EC50 (Influenza A virus [8]) [µM] | EC50 (Influenza A virus [9]) [µM] | CC50 (MDCK) [µM] | EC50 (Influenza B virus [10]) [µM] | EC90 (Human coronavirus 229E [11]) [µM] | EC99 (Human coronavirus 229E [11]) [µM] | EC50 (H3N2 subtype [12]) [µM] | EC50 (Influenza B virus [13]) [µM]
1 | CCCCCCSC1=C(SCCCCCC)C(=O)N([C@H]2C(=O)N[C@@H]3Cc4ccc(c(Cl)c4)Oc4cc5cc(c4O)Oc4ccc(cc4Cl)[C@@H](O[C@@H]4O[C@H](CO)[C@@H](O)[C@H](O)[C@H]4NC(C)=O)[C@H]4NC(=O)[C@H](NC(O)[C@@H]5NC(=O)[C@@H](NC3=O)c3cc(O)cc(c3)Oc3cc2ccc3O)c2ccc(O)c(c2)-c2c(O)cc(O)cc2[C@H](C(=O)O)NC4=O)C1=O (some centres not stated) | 50 | > 100 | 5.4 | ≥ 20 | > 100 | 4 | > 100 | > 100 | > 100 | 9.8 | > 100 | 5.8 | 9.4 | > 100 | > 100
2 | CCCCCCOCc1cn(CCOCCOCCOCCOCc2cn([C@H]3C(=O)N[C@@H]4Cc5ccc(c(Cl)c5)Oc5cc6cc(c5O)Oc5ccc(cc5Cl)[C@@H](O[C@@H]5O[C@H](CO)[C@@H](O)[C@H](O)[C@H]5NC(C)=O)[C@H]5NC(=O)[C@H](NC(O)[C@@H]6NC(=O)[C@@H](NC4=O)c4cc(O)cc(c4)Oc4cc3ccc4O)c3ccc(O)c(c3)-c3c(O)cc(O)cc3[C@H](C(=O)O)NC5=O)nn2)nn1 (some centres not stated) | > 50 | > 100 | 44 | ≥ 100 | > 100 | 100 | > 100 | > 100 | > 100 | 51 | > 100 | 25 | 44 | > 100 | > 100
3 | CCCCCCSC1=C(SCCCCCC)C(=O)N(CCOCCOCCOCCOCc2cn(C3C(=O)N[C@@H]4Cc5ccc(c(Cl)c5)Oc5cc6cc(c5O)Oc5ccc(cc5Cl)[C@@H](O[C@@H]5O[C@H](CO)[C@@H](O)[C@H](O)[C@H]5NC(C)=O)[C@H]5NC(=O)[C@H](NC(O)[C@@H]6NC(=O)[C@@H](NC4=O)c4cc(O)cc(c4)Oc4cc3ccc4O)c3ccc(O)c(c3)-c3c(O)cc(O)cc3[C@H](C(=O)O)NC5=O)nn2)C1=O (some centres not stated) | > 50 | 2.7 | 5.4 | ≥ 20 | 2.9 | 20 | 6 | 3.5 | 2 | 65 | 3.6 | 7.6 | 21 | 2 | 1.8
4 | CC(=O)N[C@H]1[C@H](O[C@@H]2c3ccc(c(Cl)c3)Oc3cc4cc(c3O)Oc3ccc(cc3Cl)C[C@H]3NC(=O)[C@H](NS(=O)(=O)c5ccc(-c6ccccc6)cc5)c5ccc(O)c(c5)Oc5cc(O)cc(c5)[C@H](NC3=O)C(=O)N[C@H]4C(O)N[C@H]3C(=O)N[C@H]2C(=O)N[C@@H](C(=O)O)c2cc(O)cc(O)c2-c2cc3ccc2O)O[C@H](CO)[C@@H](O)[C@@H]1O (some centres not stated) |  | 2 | > 100 | 4 | 1.6 | 11 | 2 | 1.7 | 1.8 | 15 | 2.4 |  |  | 1.5 | 1.8
5 | CCCCCCCCS(=O)(=O)N[C@H]1C(=O)N[C@@H]2Cc3ccc(c(Cl)c3)Oc3cc4cc(c3O)Oc3ccc(cc3Cl)[C@@H](O[C@@H]3O[C@H](CO)[C@@H](O)[C@H](O)[C@H]3NC(C)=O)[C@H]3NC(=O)[C@H](NC(O)[C@@H]4NC(=O)[C@@H](NC2=O)c2cc(O)cc(c2)Oc2cc1ccc2O)c1ccc(O)c(c1)-c1c(O)cc(O)cc1[C@H](C(=O)O)NC3=O (some centres not stated) | > 50 | > 100 | 5.4 | ≥ 20 | 2.4 | 20 | > 100 | 2.5 | 1.9 | 14 | > 100 | 5.7 | 9.4 | 2 | 4
